pEC50: −log10 of the molar value.
Experiments:
[1] = system: Human immunodeficiency virus 1; experiment: Antiviral activity against HIV 1 NL4-3 infected in human TZM-bl cells after 48 hrs by luciferase reporter gene assay; assay type: functional, organism-based; settings: Human immunodeficiency virus 1, NL4-3, TZM-bl
Summary of the method: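 Single-round infection of TZM-bl cells with HIV-1 NL4-3 at 200 TCID50, in the presence of eight fourfold serial dilutions of compound. After 48 h, luciferase was read as RLU. Highest concentration tested was 20 μM.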

[2] = system: Human immunodeficiency virus 1; experiment: Antiviral activity against HIV1 RTMDR in human […] cells after 48 hrs by luciferase reporter gene assay; assay type: functional, organism-based; settings: Human immunodeficiency virus 1, RTMDR
Summary of the method: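 Single-round infection of TZM-bl cells with 200 TCID50 virus plus test sample in eight fourfold dilutions; 48 h incubation, then Bright Glo luciferase read. Highest tested concentration 20 μM.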

[3] = Cytotoxicity against human TZM-bl cells assessed as cell viability; assay type: cell-based
Summary of the method: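 TZM-bl cells (1 × 10^5 cells/mL) exposed to various compound concentrations in parallel with the antiviral assay timing. Averaged from at least three independent experiments.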

[4] = Ratio of CC50 for human TZM-bl cells to EC50 for HIV 1 NL4-3 infected in human TZM-bl cells
[5] = Ratio of CC50 for human TZM-bl cells to EC50 for HIV 1 RTMDR infected in human TZM-bl cells
[6] = Chemical stability of the compound in 1% HCl assessed as compound remaining at 1 min by HPLC analysis; assay type: physicochemical; settings: read-out: Stability
Summary of the method: (§1)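 Compound (1 mg) dissolved in MeOH (0.5 mL), 1% HCl (0.2 mL) added, shaken at room temperature. Remaining compound measured by reversed-phase HPLC (ODS2 column, 30% water/70% MeOH) as area % purity at the stated time.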

[7] = Chemical stability of the compound in 1% HCl assessed as compound remaining at 30 min by HPLC analysis; assay type: physicochemical; settings: read-out: Stability; summary of the method: as §1

Row | SMILES | pEC50 [1] | pEC50 [2] | CC50 [3] [µM] | Ratio CC50/EC50 [4] | Ratio CC50/EC50 [5] | remaining at […] [6] [%] | remaining at 0.5 h [7] [%]
1 | CCOc1ccc2c(=O)cc(CC)oc2c1CN1CCN(C(=O)C(=O)c2ccccc2)CC1 | 4.78 | 4.79 | > 22.3 | >1.33 | >1.37 |  | 
2 | CCc1cc(=O)c2ccc(OCc3cccc(C(=O)OC)c3)c(COC(=O)C34CCC(C)(C(=O)O3)C4(C)C)c2o1 (configuration not stated) | 6.03 |  | > 36.5 | 39.2 |  |  | 
3 | Cc1cc(=O)oc2c3c(ccc12)OC(C)(C)[C@H](OC(=O)[C@@]12CC[C@@](C)(C(=O)O1)C2(C)C)[C@@H]3OC(=O)[C@@]12CC[C@@](C)(C(=O)O1)C2(C)C |  |  |  |  |  | 100 | 64
4 | CCc1cc(=O)c2ccc3c(c2o1)[C@@H](OC(=O)C12CCC(C)(C(=O)O1)C2(C)C)[C@@H](OC(=O)C12CCC(C)(C(=O)O1)C2(C)C)C(C)(C)O3 (some centres not stated) | 6.92 | 6.70 | 14.2 | 118.75 | 71.25 | 100 | 91
5 | CCOc1ccc2c(=O)cc(CC)oc2c1CN1CCN(C(=O)C(=O)c2c[nH]c3ccccc23)CC1 | < 4.69 | < 4.69 | > 20.5 |  |  |  | 
6 | CCOc1ccc2c(=O)cc(CC)oc2c1CN1CCN(C(=O)C(=O)c2cccs2)CC1 | < 4.66 | 4.77 | > 22 |  | 1.3 |  | 
7 | CCc1cc(=O)c2ccc(OCc3cc(OC)cc(OC)c3)c(COC(=O)C34CCC(C)(C(=O)O3)C4(C)C)c2o1 (configuration not stated) | 4.65 |  | > 36.3 | 1.64 |  |  | 

— ChEMBL document CHEMBL1828520, “Anti-AIDS agents 86. Synthesis and anti-HIV evaluation of 2',3'-seco-3'-nor DCP and DCK analogues” (Eur J Med Chem, 2011)
